37 sequences from the array DNA melting data of Ke et al. (doi:10.1101/2024.01.08.574731) can be followed below.

The nature of data set [1]: folding enthalpy; higher = less favourable; fluorescence melt of hairpins on a sequencing array, two-state fit. As to conditions: sodium 0.088 M. In outline: (§1)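 Cy3 fluorescence of library hairpins on a sequenced MiSeq flow cell, with annealed Cy3 and quencher oligos, was imaged in 50 mM Na-HEPES pH 8.0, 25 mM NaCl in 2.5 °C steps up to 60 °C. Signals were normalised to pre-quench Cy3 and to control variants. Melting temperature and folding enthalpy came from bootstrapped two-state fits, inverse-variance combined over four replicates. Fitted temperatures were raised by 9.35 °C to match UV melts.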

Data set [2] is described as follows: melting temperature; fluorescence melt of hairpins on a sequencing array, two-state fit, raised by 9.35 °C to match UV melts. As to conditions: sodium 0.088 M. In outline: as §1

Regarding GCGACGGGAAACTGTCGC (((((.(....).))))), the folding enthalpy in data set [1] was -35.9 kcal/mol. Moreover, the Tm in data set [2] amounted to 67.6 °C.

Turning to GGTAGCGAAAGCTCAACC ((((((....)))..))), the folding enthalpy in data set [1] is -13.7 kcal/mol. In addition, in data set [2], the Tm turned out to be 34.9 °C.

GATCTGTTTTCAGATC ((((((....)))))): the folding enthalpy in data set [1] is -49.9 kcal/mol. Also, the Tm in data set [2] turned out to be 51.4 °C.

As for GCACTCGGAAACGAATGC (((.(((....))).))), the folding enthalpy in data set [1] was -33.5 kcal/mol. Further, the Tm in data set [2] came to 45.1 °C.

Take CGCGGAAGATTCCGCG ((((((....)))))): the folding enthalpy in data set [1] is -38.7 kcal/mol. Also, the Tm in data set [2] came out at 68.9 °C.

Take GCGACTGGAAACAGTCAC (.(((((....))))).): the folding enthalpy in data set [1] was -14.4 kcal/mol. The Tm in data set [2] came out at 48.2 °C.

For the sequence GAGTCGGGAAACCGATTC ((.((((....)))).)), the folding enthalpy in data set [1] is -25 kcal/mol. Moreover, the Tm in data set [2] was 47.7 °C.

GATCAGGAGGCTGATC ((((((....)))))): the folding enthalpy in data set [1] is -37.2 kcal/mol. In addition, the Tm in data set [2] was found to be 48.2 °C.

In the case of GGGCTCACGAAAGTGCCC (((..(((....)))))), the folding enthalpy in data set [1] is -21 kcal/mol. Moreover, in data set [2], the Tm was 51.9 °C.

Consider GGCATGCGAAAGCAAGCC (((.(((....))).))), for which the folding enthalpy in data set [1] is -27.8 kcal/mol. The Tm in data set [2] came to 65.4 °C.

Consider GCGGTGCGAAAGCTCTGC ((.(.((....)).).)), for which the folding enthalpy in data set [1] is -20.2 kcal/mol. Besides, in data set [2], the Tm was found to be 54.3 °C.

On to GCTTCACGAAAGTGTAGC (((.(((....))).))), for which, in data set [1], the folding enthalpy was -30.2 kcal/mol. Also, in data set [2], the Tm came out at 53.8 °C.

For CGATCGGAAACGACGTCG ((((((....)))..))), in data set [1], the folding enthalpy is -18.6 kcal/mol. Further, the Tm in data set [2] was determined as 40.8 °C.

On to GATCTGCTTACAGATC ((((((....)))))), for which, in data set [1], the folding enthalpy is -42.8 kcal/mol. The Tm in data set [2] stood at 51.8 °C.

In the case of GCACTGCGAAAGCATTGC (((.(((....))).))), the folding enthalpy in data set [1] is -42.6 kcal/mol. Further, the Tm in data set [2] stood at 52.5 °C.

As for GGACTCGGAAACGGGTTC (.((.((....)).)).), the folding enthalpy in data set [1] is -25.7 kcal/mol. In data set [2], the Tm came out at 40.2 °C.

For GGTCTCGAAAGAGTAACC ((((((....)))..))), the folding enthalpy in data set [1] is -21.9 kcal/mol. Also, the Tm in data set [2] was 35.1 °C.

GATCTGCGAAAGCAATC (((.(((....)))))): the folding enthalpy in data set [1] was -12.2 kcal/mol. Moreover, the Tm in data set [2] was 27.8 °C.

Regarding GTATGGGGAAACCCATAC (((((((....))))))), the folding enthalpy in data set [1] was -33.5 kcal/mol. In addition, the Tm in data set [2] was 59 °C.

With GATCCAAATGTGGATC ((((((....)))))), the folding enthalpy in data set [1] was -33.8 kcal/mol. In addition, the Tm in data set [2] amounted to 48.5 °C.

In the case of GTTCATCGAAAGATAAC (((.(((....)))))), the folding enthalpy in data set [1] is -12.4 kcal/mol. Further, the Tm in data set [2] came to 32.3 °C.

For the sequence CGATCCGGAAACGGTCG (((.(((....)))))), the folding enthalpy in data set [1] was -29.1 kcal/mol. In addition, the Tm in data set [2] was found to be 50.5 °C.

Turning to GGTACAGGAAACCGTACC (((((.(....).))))), in data set [1], the folding enthalpy is -33 kcal/mol. In data set [2], the Tm stood at 47.1 °C.

As for GGATCCCGAAAGGGGTCC (((.(((....))).))), in data set [1], the folding enthalpy was -39.3 kcal/mol. In addition, the Tm in data set [2] stood at 65.8 °C.

For the sequence GCACGCGGAAACGCACGC ((..(((....)))..)), the folding enthalpy in data set [1] was -18.1 kcal/mol. Besides, the Tm in data set [2] amounted to 47.2 °C.

Turning to GTATAAGGAAACTTATAC (((((((....))))))), the folding enthalpy in data set [1] was -30.9 kcal/mol. Moreover, the Tm in data set [2] amounted to 46 °C.

Turning to GCCTACGAAAGTAGAGGC ((((((....)))..))), the folding enthalpy in data set [1] was -22.7 kcal/mol. In addition, in data set [2], the Tm stood at 49.3 °C.

On to GTTGTGGCGAAAGCCAAC (((..(((....)))))), for which the folding enthalpy in data set [1] was -18.3 kcal/mol. Moreover, in data set [2], the Tm was found to be 53.7 °C.

As for GCTTCCGAAAGGATTAGC ((((((....)))..))), in data set [1], the folding enthalpy was -23.2 kcal/mol. Moreover, in data set [2], the Tm is 38.3 °C.

As to GATCACTAACGTGATC ((((((....)))))), the folding enthalpy in data set [1] was -33.1 kcal/mol. In addition, in data set [2], the Tm came out at 54.9 °C.

In the case of GGCCTAGGAAACTAGACC ((.((((....)))).)), the folding enthalpy in data set [1] is -28.6 kcal/mol. For the same sequence, the Tm in data set [2] amounted to 40.6 °C.

GAGTCCGAAAGGAGACTC ((((((....)))..))): the folding enthalpy in data set [1] was -21.9 kcal/mol. In addition, in data set [2], the Tm amounted to 44.9 °C.

Regarding GAGCACGAAAGTGCCCTC ((((((....)))..))), in data set [1], the folding enthalpy is -9.48 kcal/mol. In data set [2], the Tm was found to be 44.3 °C.

Take GAGGCTGGAAACAGTCTC (((.(((....))).))): in data set [1], the folding enthalpy is -35.8 kcal/mol. The Tm in data set [2] was 52.6 °C.

GCAAATGAAAATTTGC ((((((....)))))): the folding enthalpy in data set [1] was -45.3 kcal/mol. In addition, in data set [2], the Tm stood at 52.3 °C.

As for CGCTTACGGAAACGTGCG (((..(((....)))))), the folding enthalpy in data set [1] was -24.4 kcal/mol. In addition, the Tm in data set [2] came to 42.7 °C.

Regarding GCTGTCGAAAGACTGAGC ((((((....)))..))), the folding enthalpy in data set [1] was -18.5 kcal/mol. The Tm in data set [2] was 43 °C.
